Data on eight compounds can be found in article PMC9723933 (The Journal of Biological Chemistry, 2022).

By IC50 is commonly meant the concentration at which inhibition is half-maximal. A higher IC50 goes with lower potency.

One assay concerns the target Pdr5 WT (Saccharomyces cerevisiae, UniProt P33302). The assay is described as follows: Inhibition of Pdr5 ATPase activity in purified PM vesicles. It is filed as biochemical, yeast.
A further assay deals with Pdr5 V1372A (Saccharomyces cerevisiae, UniProt P33302, V1372A). The assay is described as follows: biochemical. Format: biochemical, yeast.
Chain of Pdr5 V1372A (P33302 whole entry V1372A): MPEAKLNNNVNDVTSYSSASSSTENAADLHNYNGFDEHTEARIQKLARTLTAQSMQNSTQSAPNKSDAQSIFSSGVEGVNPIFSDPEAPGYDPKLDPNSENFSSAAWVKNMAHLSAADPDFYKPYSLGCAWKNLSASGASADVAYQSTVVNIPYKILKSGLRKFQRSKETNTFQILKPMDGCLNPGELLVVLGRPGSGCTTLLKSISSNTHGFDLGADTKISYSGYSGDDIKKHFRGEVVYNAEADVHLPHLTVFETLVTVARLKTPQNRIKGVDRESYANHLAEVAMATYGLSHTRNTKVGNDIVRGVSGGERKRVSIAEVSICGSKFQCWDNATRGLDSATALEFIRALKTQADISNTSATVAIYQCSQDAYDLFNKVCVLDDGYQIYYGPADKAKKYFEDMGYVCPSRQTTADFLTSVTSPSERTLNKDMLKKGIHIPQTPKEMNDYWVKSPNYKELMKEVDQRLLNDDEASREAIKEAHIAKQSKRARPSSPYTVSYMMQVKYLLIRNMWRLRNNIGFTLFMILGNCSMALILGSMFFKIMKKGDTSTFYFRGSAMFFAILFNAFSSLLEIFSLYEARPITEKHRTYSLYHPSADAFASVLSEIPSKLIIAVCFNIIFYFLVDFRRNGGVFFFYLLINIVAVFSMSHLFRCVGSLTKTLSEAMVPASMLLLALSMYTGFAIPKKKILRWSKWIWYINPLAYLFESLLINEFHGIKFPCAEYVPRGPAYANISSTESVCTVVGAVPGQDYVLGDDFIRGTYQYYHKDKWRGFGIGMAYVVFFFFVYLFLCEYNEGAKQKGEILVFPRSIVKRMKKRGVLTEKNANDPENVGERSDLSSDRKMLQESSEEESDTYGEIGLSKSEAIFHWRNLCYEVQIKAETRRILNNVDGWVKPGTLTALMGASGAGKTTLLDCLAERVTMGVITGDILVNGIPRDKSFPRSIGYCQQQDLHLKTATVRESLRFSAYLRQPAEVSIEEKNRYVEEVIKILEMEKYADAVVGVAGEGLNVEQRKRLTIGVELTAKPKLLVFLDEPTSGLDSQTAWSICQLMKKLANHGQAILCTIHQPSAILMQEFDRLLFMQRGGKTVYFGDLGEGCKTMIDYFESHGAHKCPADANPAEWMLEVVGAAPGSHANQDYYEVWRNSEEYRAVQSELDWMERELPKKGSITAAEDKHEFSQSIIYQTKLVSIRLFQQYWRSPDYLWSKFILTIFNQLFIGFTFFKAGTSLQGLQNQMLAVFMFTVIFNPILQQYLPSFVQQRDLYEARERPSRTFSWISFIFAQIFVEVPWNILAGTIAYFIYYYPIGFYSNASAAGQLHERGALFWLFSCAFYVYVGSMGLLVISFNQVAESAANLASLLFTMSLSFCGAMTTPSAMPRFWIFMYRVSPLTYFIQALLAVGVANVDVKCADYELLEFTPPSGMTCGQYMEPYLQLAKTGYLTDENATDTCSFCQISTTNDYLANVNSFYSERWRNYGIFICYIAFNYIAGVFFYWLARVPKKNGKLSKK
In another assay the target is Pdr5 I685A (Saccharomyces cerevisiae, UniProt P33302, I685A). The assay is described as follows: biochemical. It is filed as biochemical, yeast.
Chain of Pdr5 I685A (P33302 whole entry I685A): as the sequence (P33302 whole entry V1372A) above, with I685A, A1372V counted along it
The target of assay [1] is Pdr5 V1372A, I685A double mutant (Saccharomyces cerevisiae, UniProt P33302, I685A/V1372A). The assay is described as follows: biochemical. More on the design: species or system yeast.
Chain of Pdr5 V1372A, I685A double mutant (P33302 whole entry I685A/V1372A): as the sequence (P33302 whole entry V1372A) above, with I685A counted along it
The target of the next assay is Pdr5 G1371A (Saccharomyces cerevisiae, UniProt P33302, G1371A). The assay is described as follows: Inhibition of Pdr5 ATPase activity in purified PM vesicles. It is filed as biochemical, yeast. The following applies: relative to WT.
Chain of Pdr5 G1371A (P33302 whole entry G1371A): as the sequence (P33302 whole entry V1372A) above, with G1371A, A1372V counted along it
The test system of assay [2] is F683L mutant strain. The assay is described as follows: Relative drug resistance. Format: cell-based, yeast. The following applies: n = 4.
Assay [3] has as its system M1373T and A684S mutant strains. The assay is described as follows: Relative drug resistance. It is filed as cell-based, yeast. The following applies: n = 4.
For the next assay, the system named is I685A mutant strain. Format: cell-based, yeast. The conditions noted are these: liquid YPD, 30 °C, n = 3.
The subject of another assay is V1372A mutant strain. Format: cell-based, yeast. The conditions noted are these: liquid YPD, 30 °C, n = 3.
A further assay relates to M1373A mutant strain. The assay is described as follows: Relative drug resistance in liquid YPD culture. It is filed as cell-based, yeast. The following applies: compared with ΔPdr5 control strain.
Assay [4] deals with F683L mutant strain. The conditions noted are these: original characterization; cited from earlier work.
Another assay addresses Pdr5 WT control strain (Saccharomyces cerevisiae, UniProt P33302). The assay is described as follows: Whole-cell R6G transport against a concentration gradient. It is filed as cell-based, yeast. The following applies: median; 90 min, 30 °C, Hepes-glucose buffer. An outline of the steps: (§1)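 Log-phase yeast grown in YPD at 30 °C, R-1 background with integrated PDR5 under its own promoter. 3 × 10^6 cells were incubated in 0.02 M Hepes with 1 mM glucose (pH 7.0) and 20 μM R6G at 30 °C for 90 min, then washed in cold glucose-free Hepes. Median retained fluorescence was read by flow cytometry from 10,000 cells, in arbitrary units; n ≥ 4.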

In a further assay the target is Pdr5 F1369A mutant (Saccharomyces cerevisiae, UniProt P33302, F1369A). The assay is described as follows: Whole-cell R6G transport against a concentration gradient. Format: cell-based, yeast.
Chain of Pdr5 F1369A mutant (P33302 whole entry F1369A): as the sequence (P33302 whole entry V1372A) above, with F1369A, A1372V counted along it
The next assay deals with Pdr5 G1371A strain (Saccharomyces cerevisiae, UniProt P33302, G1371A). The assay is described as follows: Whole-cell R6G transport against a concentration gradient. Format: cell-based, yeast. The conditions noted are these: median; 90 min, 30 °C, Hepes-glucose buffer. Summed up:
as §1

The next assay concerns the target Pdr5 M1373A mutant (Saccharomyces cerevisiae, UniProt P33302, M1373A). The assay is described as follows: Whole-cell R6G transport against a concentration gradient. Format: cell-based, yeast. The conditions noted are these: median; 90 min, 30 °C, Hepes-glucose buffer.
The subject of the next assay is ΔPdr5 strain. The description is as above. It is filed as cell-based, yeast. The conditions noted are these: median; 90 min, 30 °C, Hepes-glucose buffer.
Assay [5] relates to Pdr5 I685A, V1372A double mutant. The assay is described as above. It is filed as cell-based, yeast.
In the next assay the test system is Pdr5 F683L mutant. The assay is described as follows: Accumulation of R6G prior to glucose-mediated efflux. The following applies: 20 μM R6G, Hepes buffer, no glucose, 90 min. It is filed as cell-based, yeast.

Chain of Pdr5 WT control strain (P33302 whole entry): as the sequence (P33302 whole entry V1372A) above, with A1372V counted along it
Chain of Pdr5 WT (P33302 whole entry): as the sequence (P33302 whole entry V1372A) above, with A1372V counted along it
Chain of Pdr5 G1371A strain (P33302 whole entry G1371A): as the sequence (P33302 whole entry V1372A) above, with G1371A, A1372V counted along it
Chain of Pdr5 M1373A mutant (P33302 whole entry M1373A): as the sequence (P33302 whole entry V1372A) above, with A1372V, M1373A counted along it

On to `c1ccc(-c2ccc(C(c3ccccc3)n3ccnc3)cc2)cc1` (stereo not shown) [bifonazole], for which the IC50 against Pdr5 WT was 2.86 µM; on Pdr5 V1372A, 3.29 µM; on Pdr5 I685A, 2.58 µM; in [1], 13 µM. In addition, the “IC50 of single mutant V1372A compared with WT” value on Pdr5 V1372A (ATPase inhibition, in words) is “not significantly different from the WT”. Besides, the “IC50 of single mutant I685A compared with WT” value at Pdr5 I685A (ATPase inhibition, in words) is reported as “not significantly different from the WT”. Further, the “Sensitivity of G1371A ATPase to allosteric inhibition” value at Pdr5 G1371A was “strikingly hypersensitive”.

For `CC(=O)N1CCN(c2ccc(OCC3COC(Cn4ccnc4)(c4ccc(Cl)cc4Cl)O3)cc2)CC1` (stereo not shown) [ketoconazole], in the assay with F683L mutant strain [2], the “Rank of F683L mutant sensitivity among the four drugs” value is “least sensitive”. Besides, the “Sensitivity of M1373T and A684S mutants relative to WT” value in assay [3] was “quite hypersensitive”.

`CC/C(=C(\c1ccccc1)c1ccc(OCCN(C)C)cc1)c1ccccc1` [tamoxifen]: in the assay on I685A mutant strain, the “Resistance of I685A mutant relative to WT” value is on record as “hypersensitive”. Further, the “Resistance of V1372A mutant relative to WT” value with V1372A mutant strain is recorded as “hyper-resistant”.

`C/C=C/C/C=C/CCC(=O)[C@H]1O[C@H]1C(N)=O` [cerulenin]: in the assay with I685A mutant strain, the “Resistance of I685A mutant relative to WT” value is “hypersensitive”. In the assay with V1372A mutant strain, the “Resistance of V1372A mutant relative to WT” value was “hyper-resistant”.

As for `C[C@@H]1C[C@@H]([C@H](O)CC2CC(=O)NC(=O)C2)C(=O)[C@@H](C)C1` [cycloheximide], the “Sensitivity of M1373T and A684S mutants relative to WT” value in [3] is recorded as “mildly hypersensitive”. Also, in the assay with I685A mutant strain, the “Resistance of I685A mutant relative to WT” value was “mildly hyper-resistant”. Also, in the assay on V1372A mutant strain, the “Resistance of V1372A mutant relative to WT” value is “hypersensitive”. The “Resistance of M1373A mutant” value in the assay on M1373A mutant strain is listed as “phenotypically indistinguishable from the ΔPdr5 control strain”. In addition, in the assay with F683L mutant strain [4], the “Sensitivity of F683L mutant” value was “hypersensitive”.

Turning to `CC/N=c1\cc2oc3cc(NCC)c(C)cc3c(-c3ccccc3C(=O)OCC)c-2cc1C` [R6G, rhodamine 6G], in the assay with F683L mutant strain [2], the “Rank of F683L mutant sensitivity among the four drugs” value was “most sensitive”. Further, the “Sensitivity of M1373T and A684S mutants relative to WT” value in [3] is listed as “indistinguishable from the WT”. The “Retained R6G fluorescence, WT control strain” value on Pdr5 WT control strain is on record as 272.6 a.u. Also, the “Retained fluorescence of F1369A mutant relative to WT control” value at Pdr5 F1369A mutant (against R6G gradient) is on record as around 5 ×. On Pdr5 F1369A mutant (median, 90 min, 30 °C, Hepes-glucose buffer), the “Retained R6G fluorescence, F1369A mutant” value came to 1288 a.u. At Pdr5 G1371A strain, the “Retained R6G fluorescence, G1371A strain” value is given as 3093 a.u. The “Retained R6G fluorescence, M1373A mutant” value on Pdr5 M1373A mutant came to 4900 a.u. The “Retained R6G fluorescence, ΔPdr5 strain” value in the assay on ΔPdr5 strain is given as 5001 a.u. Moreover, the “Retained R6G in double mutant relative to WT strain” value in assay [5] was “twice”. Further, the “Fluorescence accumulated by F683L mutant relative to WT control” value in the assay with Pdr5 F683L mutant was “about 3 ×”. In addition, in the assay with F683L mutant strain [4], the “Minimum inhibitory concentration of F683L mutant relative to WT value” is recorded as “one-eighth”.

With `CC(C)(C)C(=O)C(Oc1ccc(Cl)cc1)n1ccnc1` (stereo not shown) [climbazole], the “Resistance of I685A mutant relative to WT” value in the assay with I685A mutant strain is “hypersensitive”. The “Resistance of V1372A mutant relative to WT” value in the assay with V1372A mutant strain is “hypersensitive”. Further, the “Resistance of M1373A mutant” value with M1373A mutant strain is reported as “phenotypically indistinguishable from the ΔPdr5 control strain”.

As for `OC(Cn1cncn1)(Cn1cncn1)c1ccc(F)cc1F` [fluconazole], the “Sensitivity of M1373T and A684S mutants relative to WT” value in [3] is “quite hypersensitive”. Further, in the assay on F683L mutant strain [4], the “Sensitivity of F683L mutant” value is “hypersensitive”.
